Laboratory results taken from ChEMBL document CHEMBL4152239, “Design, synthesis and structure-activity relationship studies of GPR40 agonists containing amide linker” (Eur J Med Chem, 2018).
One block for each molecule: values may come before it. Calls of active or inactive are those of the source. The calls are words filed in the database; no cut-off is given here.

What was measured:
[1] = target: Free fatty acid receptor 1 (Homo sapiens, UniProt O14842); test: Agonist activity at human GPR40 expressed in HEK293 cells assessed as increase in calcium mobilization by Fluo-8 dye based fluorescence assay; format: functional, cell-based
Free fatty acid receptor 1 (Homo sapiens, UniProt O14842), sequence (O14842 whole entry): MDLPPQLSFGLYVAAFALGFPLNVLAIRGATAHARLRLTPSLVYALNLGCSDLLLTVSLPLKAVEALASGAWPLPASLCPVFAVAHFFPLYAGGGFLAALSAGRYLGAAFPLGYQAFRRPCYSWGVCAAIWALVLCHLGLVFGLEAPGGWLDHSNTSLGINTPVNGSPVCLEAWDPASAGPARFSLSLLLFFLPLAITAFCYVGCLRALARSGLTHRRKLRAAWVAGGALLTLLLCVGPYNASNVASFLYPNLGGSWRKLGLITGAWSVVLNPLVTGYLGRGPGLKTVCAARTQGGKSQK

[2] = Half life in human liver microsomes at 0.1 mM in presence of NADPH by LC-MS analysis; format: ADME, microsome
[3] = Half life in mouse liver microsomes at 0.1 mM in presence of NADPH by LC-MS analysis; format: ADME, microsome
[4] = Apparent permeability across apical to basolateral side in human Caco2 cells by LC-MS analysis; format: ADME, cell-based; settings: caco-2
[5] = Efflux ratio of permeability from […] in human Caco2 cells by LC-MS analysis; format: ADME, cell-based; settings: caco-2
[6] = target: Free fatty acid receptor 1 (Rattus norvegicus, UniProt Q8K3T4); test: Agonist activity at rat GPR40; format: functional
Free fatty acid receptor 1 (Rattus norvegicus, UniProt Q8K3T4), sequence (Q8K3T4 whole entry): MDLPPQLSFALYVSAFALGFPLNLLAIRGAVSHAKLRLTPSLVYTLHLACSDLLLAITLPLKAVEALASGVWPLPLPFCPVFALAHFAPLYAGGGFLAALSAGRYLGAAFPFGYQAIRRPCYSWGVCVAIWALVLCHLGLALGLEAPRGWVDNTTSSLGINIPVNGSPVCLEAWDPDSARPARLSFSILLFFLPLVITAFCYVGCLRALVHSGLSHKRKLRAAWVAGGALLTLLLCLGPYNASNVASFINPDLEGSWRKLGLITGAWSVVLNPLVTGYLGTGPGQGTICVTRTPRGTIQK

[7] = target: Free fatty acid receptor 1 (Mus musculus, UniProt Q76JU9); test: Agonist activity at mouse GPR40; format: functional
Free fatty acid receptor 1 (Mus musculus, UniProt Q76JU9), sequence (Q76JU9 whole entry): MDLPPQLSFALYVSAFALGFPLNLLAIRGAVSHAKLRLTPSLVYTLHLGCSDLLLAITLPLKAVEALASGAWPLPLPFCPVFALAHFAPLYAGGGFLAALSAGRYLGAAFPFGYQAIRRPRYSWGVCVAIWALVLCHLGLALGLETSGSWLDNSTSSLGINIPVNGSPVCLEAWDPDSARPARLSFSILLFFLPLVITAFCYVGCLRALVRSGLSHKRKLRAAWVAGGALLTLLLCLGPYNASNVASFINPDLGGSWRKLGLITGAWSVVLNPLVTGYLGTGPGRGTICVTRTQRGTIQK

[8] = AUC (0 to 8 hrs) in ICR mouse at 30 mg/kg, po by LC-MS analysis; format: ADME, organism-based; design: dose 30 mg/kg, time < 8 hr, route oral; settings: in vivo
Summary of the method: (§1)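 Male ICR mice, single oral dose of 30mg/kg, n = 3 per compound; vehicle 0.1% Tween-80 in 1% hydropropylcellulose sodium. Plasma sampled over time to derive pharmacokinetic parameters.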

[9] = Half life in ICR mouse at 30 mg/kg, po by LC-MS analysis; format: ADME, organism-based; settings: in vivo; summary of the method: as §1
[10] = Tmax in ICR mouse at 30 mg/kg, po by LC-MS analysis; format: ADME, organism-based; settings: in vivo; summary of the method: as §1
[11] = Cmax in ICR mouse at 30 mg/kg, po by LC-MS analysis; format: ADME, organism-based; design: dose 30 mg/kg, route oral; settings: in vivo; summary of the method: as §1
[12] = Ratio of drug uptake in ICR mouse brain to plasma at 30 mg/kg, po measured at 1 hr by LC-MS analysis; format: ADME, organism-based; settings: read-out: BPR
Summary of the method: (§2)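 Male ICR mice received 30mg/kg orally, n = 3. Mice were sacrificed at 0.75 h or 1 h depending on compound. Total drug in brain or liver was divided by plasma drug to give the distribution ratio.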

[13] = Ratio of drug uptake in ICR mouse liver to plasma at 30 mg/kg, po measured at 1 hr by LC-MS analysis; format: ADME, organism-based; summary of the method: as §2
[14] = tested on: Mus musculus; test: Antidiabetic activity in ICR mouse assessed as reduction in blood glucose AUC (0 to 120 mins) at 100 mg/kg, po dosed 30 minutes prior to glucose challenge by OGTT; format: functional, organism-based
Summary of the method: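 ICR mice (n=8) received compound orally before an oral glucose load of 2.5 g/kg. […] Comparison was against vehicle control by Student's t-test.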

[15] = Ratio of drug uptake in ICR mouse brain to plasma at 30 mg/kg, po measured at 0.75 hrs by LC-MS analysis; format: ADME, organism-based; settings: read-out: BPR
Summary of the method: (§3)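 Male ICR mice (n = 3) were dosed orally at 30 mg/kg and sacrificed at a set time point. The time point depended on the compound: 0.75 h for some and 1 h for others. Total drug in brain and liver was expressed as a ratio to total plasma drug (brain-to-plasma and liver-to-plasma distribution ratios).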

[16] = Ratio of drug uptake in ICR mouse liver to plasma at 30 mg/kg, po measured at 0.75 hrs by LC-MS analysis; format: ADME, organism-based; summary of the method: as §3
[17] = Ratio of drug uptake in rat brain to plasma; format: ADME; settings: read-out: BPR

EC50 [1]: 109 nM
Compound: CC#CC(CC(=O)O)c1ccc(OCc2ccc(C(=O)NC3CCCc4ccccc43)s2)cc1 (stereo not drawn)

EC50 [1]: 211 nM
Compound: CC#CC(CC(=O)O)c1ccc(OCc2ccc(C(=O)N3CCN(c4ccc(C)cc4)CC3)s2)cc1 (stereo not drawn)

EC50 [1]: 187 nM
Compound: CC#CC(CC(=O)O)c1ccc(OCc2ccc(C(=O)N3CCN(c4cccc([N+](=O)[O-])c4)CC3)s2)cc1 (stereo not drawn)

EC50 [1]: 155 nM
Compound: CC#CC(CC(=O)O)c1ccc(OCc2ccc(C(=O)N3CCN(Cc4ccccc4)CC3)s2)cc1 (stereo not drawn)

EC50 [1]: 80 nM
Compound: CC#CC(CC(=O)O)c1ccc(OCc2ccc(C(=O)N3CCCc4ccccc43)s2)cc1 (stereo not drawn)

EC50 [1]: > 1670 nM
Compound: O=C(O)CC1COc2cc(OCc3ccc(C(=O)N4CCN(c5ccc(F)cc5)CC4)s3)ccc21 (stereo not drawn)

EC50 [1]: 203 nM
Compound: CC#CC(CC(=O)O)c1ccc(OCc2cnc(C(=O)N3CCN(c4ccc(F)cc4)CC3)s2)cc1 (stereo not drawn)

EC50 [1]: 94 nM
Compound: CC#CC(CC(=O)O)c1ccc(OCc2ccc(C(=O)N3CCN(c4ccccc4[N+](=O)[O-])CC3)s2)cc1 (stereo not drawn)

EC50 [1]: 106 nM
Compound: CC#CC(CC(=O)O)c1ccc(OCc2ccc(C(=O)N3CCc4ccccc4C3)cc2)cc1 (stereo not drawn)

EC50 [1]: 20 nM | half-life at 100 µM [2]: 387 min | half-life at 100 µM [3]: 74 min | Papp A→B [4]: 18.8 ×10⁻⁶ cm/s | Ratio [5]: 0.9 | EC50 [6]: 14 nM | EC50 [7]: 23 nM | AUC(0-t) at 8 h [8]: 80000 ng·h/mL | half-life [9]: 318 min | Tmax [10]: 72 min | Cmax [11]: 15400 ng/mL | Kp at 1 h [12]: 0.011 | Kp at 1 h [13]: 0.3
Compound: CC#C[C@@H](CC(=O)O)c1ccc(OCc2ccc(C(=O)N[C@@H]3CCCc4ccccc43)cc2)cc1
Activity [14]: Active

EC50 [1]: 144 nM
Compound: CC#CC(CC(=O)O)c1ccc(OCc2cnc(C(=O)NC3CCCc4ccccc43)s2)cc1 (stereo not drawn)

EC50 [1]: 820 nM
Compound: CC#CC(CC(=O)O)c1ccc(OCc2ccc(C(=O)N3CCN(C4CCCCC4)CC3)s2)cc1 (stereo not drawn)

EC50 [1]: 47 nM | half-life at 100 µM [2]: 64 min | half-life at 100 µM [3]: 120 min | Papp A→B [4]: 20.6 ×10⁻⁶ cm/s | Ratio [5]: 0.8 | EC50 [6]: 25 nM | EC50 [7]: 31 nM | AUC(0-t) at 8 h [8]: 28400 ng·h/mL | half-life [9]: 228 min | Tmax [10]: 48 min | Cmax [11]: 13300 ng/mL | Kp at 1 h [12]: 0.018 | Kp at 1 h [13]: 15.1
Compound: CC#C[C@@H](CC(=O)O)c1ccc(OCc2ccc(C(=O)N3CCN(c4ccc(F)cc4)CC3)s2)cc1

EC50 [1]: 134 nM | half-life at 100 µM [2]: 18 min | half-life at 100 µM [3]: 2 min | Papp A→B [4]: 15 ×10⁻⁶ cm/s | Ratio [5]: 0.4 | AUC(0-t) at 8 h [8]: 5150 ng·h/mL | half-life [9]: 78 min | Tmax [10]: 42 min | Cmax [11]: 2850 ng/mL | Kp at 0.75 h [15]: 0.14 | Kp at 0.75 h [16]: 2.5
Compound: CC#C[C@@H](CC(=O)O)c1ccc(OCc2ccc(CN3CCC4(C=Cc5ccccc54)CC3)cc2)cc1 [LY2881835]

EC50 [1]: 72 nM | half-life at 100 µM [2]: 105 min | half-life at 100 µM [3]: 55 min
Compound: CC#CC(CC(=O)O)c1ccc(OCc2ccc(C(=O)N3CCN(c4ccccc4)CC3)s2)cc1 (stereo not drawn)

EC50 [1]: 54 nM
Compound: CC#CC(CC(=O)O)c1ccc(OCc2ccc(C(=O)N3CCN(c4ccc(F)cc4)CC3)s2)cc1 (stereo not drawn)

EC50 [1]: 531 nM
Compound: CC#CC(CC(=O)O)c1ccc(OCc2cnc(C(=O)N3CCc4ccccc4C3)s2)cc1 (stereo not drawn)

EC50 [1]: > 1670 nM
Compound: O=C(O)CC(c1ccc(OCc2ccc(C(=O)N3CCN(c4ccc(F)cc4)CC3)s2)cc1)C1CC1 (stereo not drawn)

EC50 [1]: 133 nM
Compound: CC#CC(CC(=O)O)c1ccc(OCc2ccc(C(=O)NC3CCCc4ccccc43)o2)cc1 (stereo not drawn)

EC50 [1]: 610 nM
Compound: O=C(O)CCc1ccc(OCc2ccc(C(=O)N3CCN(c4ccc(F)cc4)CC3)s2)cc1

EC50 [1]: 97 nM
Compound: CC#CC(CC(=O)O)c1ccc(OCc2ccc(C(=O)N3CCN(c4cccc(F)c4)CC3)s2)cc1 (stereo not drawn)

Kp [17]: 0.04
Compound: Cc1cc(Cl)ccc1-c1cccc(COc2ccc([C@H](CC(=O)O)c3nccn3C)cc2)c1

EC50 [1]: 114 nM
Compound: CC#CC(CC(=O)O)c1ccc(OCc2ccc(C(=O)N3CCN(c4ccc(F)cc4)CC3)cc2)cc1 (stereo not drawn)

EC50 [1]: 42 nM
Compound: CC#CC(CC(=O)O)c1ccc(OCc2ccc(C(=O)NC3CCCc4ccccc43)cc2)cc1 (stereo not drawn)

EC50 [1]: > 5000 nM
Compound: CC#CC(CC(=O)O)c1ccc(OCc2ccc(C(=O)N3CCN(c4ccncc4)CC3)s2)cc1 (stereo not drawn)

EC50 [1]: 289 nM
Compound: CC#CC(CC(=O)O)c1ccc(OCc2ccc(C(=O)N3CCN(c4ccc(OC)cc4)CC3)s2)cc1 (stereo not drawn)

EC50 [1]: > 5000 nM
Compound: CC#CC(CC(=O)O)c1ccc(OCc2ccc(C(=O)N3CCN(C)CC3)s2)cc1 (stereo not drawn)

EC50 [1]: 57 nM
Compound: CC#CC(CC(=O)O)c1ccc(OCc2ccc(C(=O)N3CCc4ccccc4C3)s2)cc1 (stereo not drawn)

EC50 [1]: 172 nM | half-life at 100 µM [2]: 25 min | half-life at 100 µM [3]: 7 min | Papp A→B [4]: 19.3 ×10⁻⁶ cm/s | Ratio [5]: 0.3
Compound: CC#CC(CC(=O)O)c1ccc(OCc2ccc(C(=O)N3CCC4(C=Cc5ccccc54)CC3)s2)cc1 (stereo not drawn)

EC50 [1]: 138 nM
Compound: CC#CC(CC(=O)O)c1ccc(OCc2ccc(C(=O)N3CCN(c4ccccn4)CC3)s2)cc1 (stereo not drawn)

EC50 [1]: 50 nM
Compound: CC#CC(CC(=O)O)c1ccc(OCc2ccc(C(=O)N3CCc4ccccc4C3)o2)cc1 (stereo not drawn)

EC50 [1]: 231 nM
Compound: CC#CC(CC(=O)O)c1ccc(OCc2ccc(C(=O)N3CCN(c4ccc([N+](=O)[O-])cc4)CC3)s2)cc1 (stereo not drawn)

Kp [17]: 0.02
Compound: Cc1nc(-c2ccc(C(F)(F)F)cc2)sc1COc1ccc([C@H](CC(=O)O)c2ccon2)cc1

EC50 [1]: 113 nM
Compound: CC#CC(CC(=O)O)c1ccc(OCc2ccc(C(=O)N3CCN(c4ccccc4F)CC3)s2)cc1 (stereo not drawn)

EC50 [1]: 1140 nM
Compound: CC#CC(CC(=O)O)c1ccc(OCc2ccc(C(=O)N3CCN(c4cccnc4)CC3)s2)cc1 (stereo not drawn)

EC50 [1]: 133 nM
Compound: CC#CC(CC(=O)O)c1ccc(OCc2ccc(C(=O)N3CCN(c4ccc(Cl)cc4)CC3)s2)cc1 (stereo not drawn)

EC50 [1]: 308 nM
Compound: CC#CC(CC(=O)O)c1ccc(OCc2ccc(C(=O)N3CCN(c4ccc(F)cc4)CC3)o2)cc1 (stereo not drawn)

EC50 [1]: 417 nM
Compound: CC#CC(CC(=O)O)c1ccc(OCc2ccc(C(=O)N3CCN(c4ccc(C(C)(C)C)cc4)CC3)s2)cc1 (stereo not drawn)

EC50 [1]: 179 nM | half-life at 100 µM [2]: 9 min | half-life at 100 µM [3]: 6 min | Papp A→B [4]: 10.9 ×10⁻⁶ cm/s | Ratio [5]: 0.3
Compound: CC#CC(CC(=O)O)c1ccc(OCc2ccc(C(=O)N3CCC4(C=Cc5ccccc54)CC3)cc2)cc1 (stereo not drawn)

EC50 [1]: 39 nM | half-life at 100 µM [2]: 214 min | half-life at 100 µM [3]: 27 min | Papp A→B [4]: 15.2 ×10⁻⁶ cm/s | Ratio [5]: 1.2 | EC50 [6]: 28 nM | EC50 [7]: 42 nM | AUC(0-t) at 8 h [8]: 3760 ng·h/mL | half-life [9]: 180 min | Tmax [10]: 15 min | Cmax [11]: 3770 ng/mL | Kp at 0.75 h [15]: 0.006 | Kp at 0.75 h [16]: 0.9
Compound: CC#C[C@@H](CC(=O)O)c1ccc(OCc2ccc(C(=O)N[C@H]3CCCc4ccccc43)cc2)cc1

EC50 [1]: > 5000 nM
Compound: CC#C[C@H](CC(=O)O)c1ccc(OCc2ccc(C(=O)N3CCN(c4ccc(F)cc4)CC3)s2)cc1
